Rows were chosen to be rich in hits. Some 9.2% of all compounds tested hit in one or more screens of this group.
H69AR growth 86K: growth inhibitors of human H69AR lung tumor cells; H69AR lung tumor viability, ATP luminescence, 72 h; active compounds read low; viability, % at 10 µM; hit rate 6% among 85,000;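 active = viability at or below 40%; inactive = viability above 40%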;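 note: multidrug resistant small cell line overexpressing MRP-1 efflux transporter; 100% = mean luminescence of untreated control wells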
HUVEC prolif 384: human endothelial cell proliferation inhibition | viability, % at 10 µM (by protocol) | hit rate 1.1% among 86,000 | HUVEC proliferation, CellTiter-Glo luminescence, 72 h; active compounds read low;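 active = viability at or below 30%; inactive = viability above 30%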;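 note: 100% = median luminescence of DMSO-only cell control wells on each plate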
ERa coact inh: ER-alpha (human) coactivator binding inhibition | P03372 | TR-FRET ER-alpha LBD / SRC-1 peptide, estradiol-bound | inhibition, % at 25.6 µM | hit rate 1.7% among 86,000 | AID 629; in the data active = inhibition above about 50%;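 note: 0% = receptor plus peptide control and 100% = peptide only without receptor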
Target sequence (P03372 whole entry, looked up, the tested form may be a part): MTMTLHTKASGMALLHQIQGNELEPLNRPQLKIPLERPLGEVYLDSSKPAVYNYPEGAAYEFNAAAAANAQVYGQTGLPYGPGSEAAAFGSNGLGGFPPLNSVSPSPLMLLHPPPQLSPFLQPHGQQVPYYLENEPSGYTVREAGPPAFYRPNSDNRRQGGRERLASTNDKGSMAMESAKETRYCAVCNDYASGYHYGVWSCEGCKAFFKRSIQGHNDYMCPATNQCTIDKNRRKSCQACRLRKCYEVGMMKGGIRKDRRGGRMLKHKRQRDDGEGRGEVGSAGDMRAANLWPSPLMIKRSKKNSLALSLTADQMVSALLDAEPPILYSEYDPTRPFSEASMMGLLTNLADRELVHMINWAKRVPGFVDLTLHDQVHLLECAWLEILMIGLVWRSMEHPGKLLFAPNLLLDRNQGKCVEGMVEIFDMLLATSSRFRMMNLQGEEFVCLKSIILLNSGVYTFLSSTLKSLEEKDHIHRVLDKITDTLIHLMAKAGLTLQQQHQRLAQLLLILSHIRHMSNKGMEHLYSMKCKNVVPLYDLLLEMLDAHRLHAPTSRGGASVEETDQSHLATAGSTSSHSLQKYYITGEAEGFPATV
Lung fibro prol: blocks proliferation of human lung fibroblasts. viability, % at 10 µM. LL 47 human lung fibroblast viability, ATP luminescence; active compounds read low. hit rate 1.1% among 85,000. AID 719;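 active = viability at or below 50% in the single dose screen; inactive = viability above 50%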;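 note: compound exposure lasted 72 h before the ATP readout; 100% = median luminescence of untreated cell-only wells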
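material = human LL 47 lung fibroblast cells | dosing = compounds added from tenfold dosing solution, 0.1% DMSO final | timing = overnight cell rest, 72 h compound treatment at 37 °C | measured by = CellTiter-Glo luminescence measuring cellular ATP | evaluation = % viability versus median cells-only luminescence | control set = cell-only wells, no compound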
ERa coact pot: enhances coactivator binding to human estrogen receptor alpha; P03372; TR-FRET ERalpha-LBD/SRC-Cy5 coactivator binding, 2 h; 100 = basal binding, no effect; coactivator binding (% of control), % at 25.6 µM; hit rate 1.3% among 86,000; in the data active = activity above about 200%;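 note: binding measured in presence of low estradiol as agonist stimulus; 0% = peptide alone without receptor and 100% = receptor with peptide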
ERb coact inh: blocks coactivator binding to human estrogen receptor beta | hit rate 1.3% among 86,000 | inhibition, % at 25.6 µM | TR-FRET ER-beta LBD / SRC1-Cy5 peptide binding; receptor agonist-loaded with 1 µM estradiol | AID 633;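 active = compounds whose percent inhibition of the receptor-coactivator binding signal exceeds about 50% in the single-dose screen, limit read from the data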;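 note: 0% = receptor plus peptide wells without compound and 100% = peptide-only wells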
The depositor's hits bear a star; . = no result shown; [ ] = remark or other dose.

SMILES | H69AR growth 86K | HUVEC prolif 384 | ERa coact inh | Lung fibro prol | ERa coact pot | ERb coact inh
Cc1cc(C)nc(N2CCC(C(=O)NCC3CCCCC3)CC2)n1 | 93 | 98 | -3 | 103 | 89 | 1
O=C(Nc1nnc(-c2ccco2)s1)c1ccccc1 | 101 | 93 | 7 | 102 | 101 | 22
Cc1cc(=O)oc(C)c1C(=O)Nc1c(C)n(C)n(-c2ccccc2)c1=O | 106 | 101 | 9 | 98 | 105 | -6
CCCCNC(=O)Cc1coc2ccc3ccccc3c12 | 79 | 91 | 18 | 98 | 124 | 47
CCC(=O)Oc1ccc(/C(CC)=C(\CC)c2ccc(OC(=O)CC)cc2)cc1 | 10* | 55 | -3 | 70 | 376* | -1
CC1CCN(CCCNC(=O)c2ccc(CS(=O)(=O)Cc3ccccc3F)o2)CC1 | 76 | 91 | -1 | 110 | 125 | 3
O=C(Nc1ccc(Cc2ccncc2)cc1)c1ccc(S(=O)(=O)N2CCOCC2)cc1 | 66 | 75 | -5 | 93 | 112 | -8
O=C(Nc1cccc(-c2nnc(-c3ccccc3)o2)c1)c1ccco1 | 15* | 83 | 14 | 101 | 128 | 6
CCOC(=O)c1[nH]c(C)c(/C(O)=C2\C(=O)C(=O)N(CCN(C)C)C2c2cccc(OC)c2OC)c1C (configuration not stated) | 90 | 102 | -2 | 98 | 599*[fluorescence artefact?] | -9
CCCCn1c(SCc2nc3ccccc3s2)nc2cc(S(N)(=O)=O)ccc21 | 16* | 78 | 9 | 93 | 87 | -1
O=C(CSc1ncnc2c1oc1ccccc12)Nc1cccc(Cl)c1 | 71 | 64 | 6 | 89 | 373*[fluorescence artefact?] | 26
Nc1ccc(N2CCN(C(=O)c3ccco3)CC2)cc1 | 72 | 98 | 85*[fluorescence artefact?] | 92 | 3 | 55*[fluorescence artefact?]
CCCNC(=O)Cn1c(=O)oc2ccccc21 | 97 | 101 | -11 | 95 | 121 | 2
Cc1cc(/C=C(/C#N)c2cccc(F)c2)c(C)n1-c1cccnc1 | 64 | 90 | -8 | 91 | 86 | -4
CC(=O)Oc1ccccc1N1C(=O)c2ccc(C(=O)O)cc2C1=O | 99 | 88 | 9 | 94 | 110 | 11
Cc1cc(OCC(=O)NC(C)C)cc(C)c1Cl | 92 | 105 | -3 | 102 | 110 | -2
O=c1[nH]c(CSc2nnc(NCCCN3CCOCC3)s2)nc2cc(Cl)ccc12 | 74 | 97 | -1 | 100 | 93 | 1
COc1ccc(-n2c(SCC(=O)c3c(N)n(C)c(=O)n(C)c3=O)nc3ccccc32)cc1 | 91 | 90 | 11 | 102 | 73 | 15
O=C(NC1CCCCC1)c1nc2c(nnn2Cc2ccccc2Cl)c(=O)[nH]1 | 87 | 86 | 4 | 108 | 109 | -1
Nc1c(C(=O)NCCN2CCOCC2)c2nc3ccccc3nc2n1CCc1ccccc1F | 26* | 43 | -4 | 92 | 88 | -2
O=C(NCc1ccc2c(c1)OCO2)c1ccc(C2SCC(=O)N2Cc2ccco2)cc1 (configuration not stated) | 97 | 92 | 43 | 101 | 215*[fluorescence artefact?] | 33
CS(=O)(=O)N1CCN(c2ccccc2NC(=O)c2ccco2)CC1 | 87 | 106 | -8 | 107 | 95 | 8
CCOc1ccc2c(c1)n([O-])c1c([n+]2=O)CCCC1 | 76 | 103 | 2 | 107 | 149 | 3
O=C1CCCc2c1[nH]c1ccc(Cl)cc21 | 107 | 19* | -7 | 97 | 96 | -4
O=C1c2ccccc2C(=O)c2c1ccc1c(=O)n(C3CCCCC3)[nH]c21 | 36* | 3.2* | -1 | . | 93 | -11
SMILES | H69AR growth 86K | HUVEC prolif 384 | ERa coact inh | Lung fibro prol | ERa coact pot | ERb coact inh
COc1ccccc1C(=O)N1CCNC(=O)C1CC(=O)Nc1cccc(C)c1 (configuration not stated) | 95 | 94 | -3 | 104 | 101 | -10
O=C1CC(c2ccco2)Cc2nc(Nc3nc(-c4ccccc4)c4ccccc4n3)ncc21 (configuration not stated) | . | 55 | 43 | 25* | 98 | 51*[fluorescence artefact?]
COc1cc2c(cc1OC)-c1cc(NCc3ccccn3)nc(=O)n1CC2 | 95 | 83 | -10 | 94 | 513*[fluorescence artefact?] | 48
CC(C)Sc1nc2c(cnn2-c2ccccc2)c(=O)[nH]1 | 86 | 79 | 2 | 92 | 106 | 1
O=C(O)CC(NC(=O)COc1ccc(Cl)cc1Cl)C(=O)O (configuration not stated) | 86 | 93 | -5 | 105 | 107 | -10
O=C(N/N=C1\CCCc2ccccc21)c1cccc([N+](=O)[O-])c1 | . | . | 10 | . | 109 | 2
COC(=O)C1CN(S(=O)(=O)c2ccccc2)CCN1S(=O)(=O)c1ccccc1 (configuration not stated) | 97 | 100 | -9 | 107 | 101 | -6
Fc1ccc(Cn2c(-c3cscn3)nc3ccccc32)c(Cl)c1 | 106 | 90 | -8 | 81 | 119 | 2
Cc1ccc(NC(=O)Cc2nnc(SCC(=O)c3ccc(Br)cc3)n2C)cc1 | 100 | 103 | 4 | 103 | 201*[fluorescence artefact?] | 19
O=c1ccc(Oc2nc(N3CCOCC3)nc(N3CCOCC3)n2)n[nH]1 | 80 | 92 | 2 | 104 | 102 | -9
Cn1c(/C=C/c2ccc([N+](=O)[O-])o2)nc2ccccc2c1=O | -0.5* | 16* | 10 | 5.2* | 68 | 34
O=c1[nH]c2cc3c(cc2cc1CN(Cc1cccs1)Cc1nnnn1Cc1ccco1)OCCO3 | 60 | 79 | 51* | 92 | 124 | 50
Cc1nnc2sc(-c3ccc(NC(=O)c4cccnc4)cc3)nn12 | 10* | 99 | 3 | 103 | 81 | -1
CCOc1cccc(C(=O)Nc2nc(-c3ccc(S(=O)(=O)N4CCOCC4)cc3)cs2)c1 | 32* | 81 | -2 | 83 | 166 | -7
CN1CCN(C(c2cccc(C(F)(F)F)c2)c2nnnn2Cc2ccccc2)CC1 (configuration not stated) | 100 | 91 | -10 | 88 | 109 | -9
Cn1c(-c2c(N)n(CCc3ccccc3)c3nc4ccccc4nc23)nc2ccccc21 | 36* | 72 | 6 | 87 | 59 | 11
CC(C)CNC(=O)c1cccc(NC(=O)c2ccc(NC(=O)c3ccco3)cc2)c1 | 28* | 75 | 38 | 82 | 230*[fluorescence artefact?] | 21
CCN(CC)c1ccc2cc(-c3nnc(-c4ccc(Br)cc4)o3)c(=O)oc2c1 | 101 | 76 | 33 | 93 | 210* | 33
CN1CCc2c(sc3c2C(=O)NC(c2ccco2)N3)C1 (configuration not stated) | 83 | 100 | -6 | 101 | 91 | 9
Cc1cc(C)c2c(=O)[nH]n(C(C)C)c2n1 | 92 | 87 | -20 | 96 | 295* | -17
O=C(CC1(O)C(=O)N(Cc2ccc3c(c2)OCO3)c2ccccc21)c1ccccc1 (configuration not stated) | 14* | 84 | 2 | . | 111 | 2
